Compounds with a hit are over-represented: about 3.5% of the library has one in this group of screens.
rCAG RNA binder: r(CAG) repeat RNA binding | 370,000 compounds, 1.3% hits | TO-PRO-1 dye displacement fluorescence | AID 651821 | inhibition, % at 3 µM;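 active means inhibition above the plate cutoff, the mean of all test compounds on that plate plus 3 SD, cut at about 35% in these data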;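 further: higher means more dye released from RNA so lower well fluorescence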
TCR CD3 inh: blocks the human TCR-CD3 interaction; AID 651800; TAMRA-labeled TCR probe fluorescence, biochemical; inhibition, % at 9.4 µM; 360,000 compounds, 0.37% hits; in the data active means inhibition above about 19%;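 further: recombinant mutant TCR 2C K166C tagged with TAMRA read by polarization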
ABHD4 inh: ABHD4 (mouse) inhibition, primary FP screen | 370,000 compounds, 0.54% hits | Q8VD66 | inhibition, % at 8.92 µM | AID 720543 | purified mABHD4, FP-Rh probe fluorescence polarization;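 active means inhibition exceeding the mean over every tested compound plus 3 SD, cut at about 30% in these data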
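Assay system: mABHD4 protein; medium: HEPES pH 7.0, NaCl, Pluronic buffer; dosing: 8.92 µM, single dose; schedule: 45 min + 60 min at 25 °C; signal: FP readout, ex 525 nm / em 598 nm; read-out: normalized percent inhibition of probe labeling; repeats: single replicate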
PRMT1 FP inh: inhibitors of human PRMT1; Q99873; recombinant PRMT1, activity-based probe fluorescence polarization; inhibition, % at 2.79 µM; 370,000 compounds, 1.3% hits; AID 652257;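 active means inhibition above about 21% made by adding two undisclosed values, limit read from the data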
SIAE primary: blocks human sialic acid acetylesterase | Q9HAT2 | SIAE FP-Rh probe binding, fluorescence polarization | inhibition, % at 9.66 µM | 370,000 compounds, 0.69% hits | AID 1053197;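 active means inhibition above a cutoff: mean of compounds within the control limits plus 3 SD of those, cut at about 17% in these data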
HTRA1 inh: blocks human HTRA1 serine peptidase; 340,000 compounds, 0.5% hits; recombinant HTRA1, FP-rhodamine activity-based probe, fluorescence polarization; Q92743; inhibition, % at 5.96 µM; AID 504803; in the data active means inhibition above about 36%
Target sequence (Q92743 whole entry, looked up): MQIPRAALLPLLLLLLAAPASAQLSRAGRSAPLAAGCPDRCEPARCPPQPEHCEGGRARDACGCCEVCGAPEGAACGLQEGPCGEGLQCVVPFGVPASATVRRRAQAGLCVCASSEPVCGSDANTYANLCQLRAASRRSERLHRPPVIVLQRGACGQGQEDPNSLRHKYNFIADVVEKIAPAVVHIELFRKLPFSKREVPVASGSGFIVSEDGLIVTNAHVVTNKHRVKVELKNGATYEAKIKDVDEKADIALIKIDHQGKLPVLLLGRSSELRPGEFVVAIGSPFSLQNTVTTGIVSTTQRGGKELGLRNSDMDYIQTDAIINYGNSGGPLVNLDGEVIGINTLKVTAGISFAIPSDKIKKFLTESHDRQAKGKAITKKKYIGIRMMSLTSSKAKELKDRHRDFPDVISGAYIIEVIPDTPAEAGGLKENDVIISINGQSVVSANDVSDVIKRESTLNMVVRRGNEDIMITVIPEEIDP
PRMT1 confirm: confirmation of human PRMT1 inhibitors. inhibition, % at 2.79 µM. 3,300 compounds, 42% hits. recombinant His-PRMT1, activity-based probe fluorescence polarization. shares compounds with PRMT1 FP inh;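 active means mean inhibition across replicates above the hit cutoff derived for the earlier primary screen, cut at about 22% in these data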
Hits are given with their value; . = inactive; / = not tested or not shown.

SMILES	rCAG RNA binder	TCR CD3 inh	ABHD4 inh	PRMT1 FP inh	SIAE primary	HTRA1 inh	PRMT1 confirm
COc1cc(C(=O)CCN2CCC(c3ccccc3)C2)cc(OC)c1OC (stereo unspecified)	.	.	.	32	.	.	.
Nc1[nH]c2ccccc2c1C(=O)NC1CC1	.	/	.	.	.	/	/
O=C(Cc1ccccc1)NCC(=O)OCC(=O)c1ccc([N+](=O)[O-])cc1	.	.	.	76	.	.	67
CN(C)S(=O)(=O)c1cccc(-n2sc3ccccc3c2=O)c1	.	.	.	102	.	.	95
CN(C)CC(=O)N[C@@H]1C[C@@H]2O[C@@H](CO)CC[C@@H]2O[C@@H]1CCc1ccc(-c2ccc(F)cc2)cc1	.	/	.	.	.	/	/
COCCn1c(CCC(=O)O)ccc1-c1cccs1	.	.	.	.	.	.	/
CN(C)S(=O)(=O)c1cccc(-c2nn(-c3ccccc3)cc2/C=C(\C#N)c2nc3ccccc3[nH]2)c1	.	.	.	.	.	.	/
Cc1cc(Br)cn2c(Cc3ccsc3)c(-c3ccco3)nc12	.	.	.	27	.	/	.
COc1ccc(NC(=O)NC2CCN(S(=O)(=O)c3ccc(F)cc3)CC2)cc1OC	.	/	.	.	.	/	/
NC(=O)c1ccc(SCC(=O)OCC(=O)NCc2cccs2)c([N+](=O)[O-])c1	.	.	.	45	.	.	.
O=C(Nc1ccc(Br)cc1)OCCCN1CCC2(CCCCC2)C1=O	.	/	.	.	.	/	/
Cc1cccc(N2C(=O)CC(Sc3ccccc3C(=O)O)C2=O)c1 (stereo unspecified)	.	.	.	59.5	.	.	21.7
CCN1CCN(C(=S)c2ccc(Cl)c(Cl)c2)CC1	.	.	.	63	.	.	49
CCOc1ccccc1N1CSC2=C(C#N)C(c3c(OC)ccc4ccccc34)CC(=O)N2C1 (stereo unspecified)	.	.	.	49.3	.	.	70.4
O=C(c1ccc(F)cc1F)N1CCC(Oc2cccnc2)CC1	.	/	.	.	.	/	/
O=C(Nc1ccccc1Oc1ccccc1)c1cc([N+](=O)[O-])ccc1Cl	.	.	.	.	.	.	/
COc1ccc(CCN2CCC(Nc3nc4ccccc4n3Cc3ccc(F)cc3)CC2)cc1	.	.	.	.	.	.	/
Cc1cc(Br)cn2c(Cc3ccccc3)c(-c3ccco3)nc12	.	.	.	35	.	/	.
C/C=C\C=C/C(=O)Nc1cccc(C2=NOC3(C2)C[C@H](C(N)=O)N(C(=O)Cc2ccc([N+](=O)[O-])cc2)C3)c1 (stereo partly specified)	.	.	.	42.3	.	.	51.5
O=C(O)CN1C(=O)/C(=C\C(Br)=C\c2ccccc2)SC1=S	50	.	.	31	.	.	33
COc1ccc2[nH]c3c(N4CCN(Cc5ccc6c(c5)OCO6)CC4)ncnc3c2c1	.	.	.	.	.	.	/
CCOc1ccc(-n2c(SCC(=O)Nc3cccc4ccccc34)nnc2-c2cccs2)cc1	.	/	.	.	.	/	/
COc1ccc2[nH]c(C)c(CCN(Cc3cccs3)C(=S)Nc3ccccc3)c2c1	.	.	.	29	.	.	.
CC(COc1ccc(C#N)c(F)c1)CN1CCC(C(O)(c2ccccc2)c2ccccc2)CC1 (stereo unspecified)	.	/	.	.	.	/	/
Cc1cc(OC(C)CCN2CCC(C(O)(c3ccccc3)c3ccccc3)CC2)ccc1Br (stereo unspecified)	.	/	.	.	.	/	/
SMILES	rCAG RNA binder	TCR CD3 inh	ABHD4 inh	PRMT1 FP inh	SIAE primary	HTRA1 inh	PRMT1 confirm
CC(=O)Nc1nc(-c2ccc3c(c2)CC(C)N3C(=O)C2CC2)c(C)s1 (stereo unspecified)	.	.	.	.	.	.	/
CCc1ccc(NC(=O)COC(=O)/C=C/c2ccco2)cc1	.	.	.	28.4	.	.	.
O=C(/C=C/c1ccco1)N(Cc1ccc(Cl)cc1)C1CCS(=O)(=O)C1 (stereo unspecified)	.	.	.	28.1	.	.	.
COc1ccc(NC2=CC(c3ccc(OC)c(OC)c3)N(c3ccc(OC)cc3)C2=O)cc1 (stereo unspecified)	.	.	.	.	.	.	/
COc1ccc(NC(=S)NCCN2CCC(C)CC2)cc1Cl	.	.	.	48.0	.	.	46.2
O=C(NCc1cccc(F)c1)c1cccc2c1C(=O)c1ccc(N3CCCC3)cc1S2(=O)=O	/	/	/	/	/	.	/
CCOC(=O)C1Cn2c(nc3c(c2=O)C2(CCCC2)Cc2ccccc2-3)S1 (stereo unspecified)	.	.	.	.	.	.	/
Cc1ccccc1NC(=O)CSc1nc(O)cc(=O)n1C	.	.	.	.	.	.	/

Screening results: PubChem BioAssay, The Scripps Research Institute Molecular Screening Center
